Measurements from ChEMBL document CHEMBL3124750 (Bioorg Med Chem Lett, 2014).

What was measured:
Striatum [1] = test: Ratio of drug level from ipsilateral to contralateral in Wistar rat administered as iv measured after 60 mins of postinjection by MicroPET imaging analysis; format: ADME, organism-based; details: in vivo, 1 h
Outline: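 Anesthetized Wistar rats lesioned by AMPA injection into the right striatum 7 days earlier received the [18F] tracer i.v. for microPET. The ratio is bound tracer in the lesion divided by bound tracer in the contralateral side at 60 min post-injection.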

Liver microsome [2] = test: Drug metabolism in rat liver microsomes assessed as retention time of hydroxylated M2 metabolite formation after 30 mins by LC-MS/MS analysis; format: ADME; details: 0.5 h
Outline: (§1)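 Rat liver microsomes, 30 min incubation; metabolites detected by LC-MS and MS-MS. Chromatography: C18 column (2.1 x 150 mm, 5 µm), water/acetonitrile each with 0.05% formic acid, gradient 60:40 to 20:80 over 20 min, 200 µL/min; UV detection at 275 nm; retention times recorded.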

Liver microsome [3] = test: Drug metabolism in rat liver microsomes assessed as retention time of deethylated M1 metabolite formation after 30 mins by LC-MS/MS analysis; format: ADME; details: 0.5 h; outline: as §1
Liver microsome [4] = test: Drug metabolism in rat liver microsomes assessed as retention time of compound after 30 mins by LC-MS/MS analysis; format: ADME; details: 0.5 h; outline: as §1
[5] = Displacement of [3H]flunitrazepam from CBR in rat cerebral cortex membrane homogenates; format: cell membranes
Outline: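 Central benzodiazepine receptor counter-screen: competition against [3H]flunitrazepam (Kd = 2.1 nM, used at 0.4 nM) on rat cerebral cortex membrane homogenates; Ki values derived.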

Translocator protein = Translocator protein (Rattus norvegicus, UniProt P16257); test: Displacement of [3H]PK11195 from TSPO in rat heart membrane homogenates; format: cell membranes
[6] = Octanol-buffer partition coefficient, log D of the compound at pH 7.4 by HPLC method; format: physicochemical
Outline: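 The HPLC retention time was converted to logD7.4 by calibration against known logD values of similar compounds. C18 column (4.6 x 20 mm, 3.5 µm); A: 5 mM MOPS/(CH3)4NOH pH 7.4; B: 5% MOPS/(CH3)4NOH (100 mM, pH 7.4) in 95% acetonitrile; gradient 98:2 to 0:100; 1.2 mL/min; 25 °C; detection at 254 nm.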

Liver microsome [7] = test: Drug metabolism in rat liver microsomes assessed as retention time of dihydroxylated M4 metabolite formation after 30 mins by LC-MS/MS analysis; format: ADME; details: 0.5 h; outline: as §1
Liver microsome [8] = test: Drug metabolism in rat liver microsomes assessed as retention time of hydroxylated M3 metabolite formation after 30 mins by LC-MS/MS analysis; format: ADME; details: 0.5 h; outline: as §1
Striatum [9] = test: Drug uptake in iv dosed AMPA lesioned Wistar rat brain contralateral side of striatum measured after 60 mins by MicroPET imaging analysis; format: ADME, organism-based; details: in vivo, 1 h
Outline: (§2)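 MicroPET on anesthetized Wistar rats 7 days after AMPA injection into the right striatum. The [18F]-labelled tracer was given i.v.; uptake is expressed as percent injected dose per mL (% ID/mL) in the lesioned striatum or the contralateral area at 60 min.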

Striatum [10] = test: Drug uptake in iv dosed AMPA lesioned Wistar rat brain striatum measured after 60 mins by MicroPET imaging analysis; format: ADME, organism-based; details: in vivo, 1 h; outline: as §2

Chain of Translocator protein (P16257 whole entry, looked up): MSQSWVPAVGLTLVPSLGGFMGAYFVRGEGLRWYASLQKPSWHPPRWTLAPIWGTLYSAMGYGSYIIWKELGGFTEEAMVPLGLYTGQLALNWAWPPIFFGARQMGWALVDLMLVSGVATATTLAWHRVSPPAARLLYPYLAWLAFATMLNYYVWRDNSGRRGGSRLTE

Structure (SMILES) | Ratio (Striatum [1]) | Retention_time (Liver microsome [2]) [min] | Retention_time (Liver microsome [3]) [min] | Retention_time (Liver microsome [4]) [min] | Ki [5] [nM] | Ki (Translocator protein) [nM] | logD [6] | Retention_time (Liver microsome [7]) [min] | Retention_time (Liver microsome [8]) [min] | Drug uptake (Striatum [9]) [%ID/ml] | Drug uptake (Striatum [10]) [%ID/ml]
CCC(C)N([11CH3])C(=O)c1cc2ccccc2c(-c2ccccc2Cl)n1 (stereo not drawn) | 1.65 |  |  |  |  |  |  |  |  |  | 
CCN(CC)C(=O)Cc1c(-c2ccc(C#CCF)cc2)nn2c(C)cc(C)nc12 |  | 11 | 11.41 | 15.66 | > 1000 | 0.54 | 3.61 |  |  |  | 
CCN(CC)C(=O)Cc1c(-c2ccc(C#CCCCCF)cc2)nn2c(C)cc(C)nc12 |  | 11.19 | 11.68 | 15.81 | > 1000 | 0.79 | 4.35 | 5.89 | 10.01 |  | 
CCN(CC)C(=O)Cc1c(-c2ccc(C#CCCF)cc2)nn2c(C)cc(C)nc12 |  | 11.19 | 11.68 | 15.81 | > 1000 | 0.74 | 3.67 | 5.89 | 10.01 |  | 
CCN(CC)C(=O)Cc1c(-c2ccc(C#CCCC[18F])cc2)nn2c(C)cc(C)nc12 | 4.62 |  |  |  |  |  |  |  |  | 0.05 | 0.24
CCN(CC)C(=O)Cc1c(-c2ccc(OCCF)cc2)nn2c(C)cc(C)nc12 [DPA-714] |  |  |  |  | > 1000 |  | 2.89 |  |  |  | 
CCN(CC)C(=O)Cc1c(-c2ccc(C#CCCCF)cc2)nn2c(C)cc(C)nc12 |  | 11.37 | 12.08 | 17.05 | > 1000 | 0.35 | 4.06 | 3.43 | 8.92 |  | 
CCN(CC)C(=O)Cc1c(-c2ccc(OCC[18F])cc2)nn2c(C)cc(C)nc12 [DPA-714 F-18] |  |  |  |  |  |  |  |  |  | 0.08 | 0.3
